Test results published in ChEMBL document CHEMBL3864121, “Development of ebsulfur analogues as potent antibacterials against methicillin-resistant Staphylococcus aureus” (Bioorg Med Chem, 2016).
Converted amounts (≈) assume the structure as drawn. The source made the active and inactive calls. The rule behind the calls is not given here.

Tests used:
[1] = tested on: Staphylococcus aureus; assay: Antibacterial activity against methicillin-resistant Staphylococcus aureus USA200 measured after overnight incubation by broth double-dilution method; format: functional
Procedure, shortened: (§1)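 MIC by broth double-dilution in liquid Mueller-Hinton medium. Values are reported in µg/mL.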

[2] = tested on: Staphylococcus aureus; assay: Antibacterial activity against methicillin-resistant Staphylococcus aureus NRS4 measured after overnight incubation by broth double-dilution method; format: functional; procedure, shortened: as §1
[3] = tested on: Staphylococcus aureus; assay: Antibacterial activity against methicillin-resistant Staphylococcus aureus C1 measured after overnight incubation by broth double-dilution method; format: functional; procedure, shortened: as §1
[4] = tested on: Staphylococcus aureus; assay: Antibacterial activity against methicillin-sensitive Staphylococcus aureus ATCC 6538 measured after overnight incubation by broth double-dilution method; format: functional; procedure, shortened: as §1
[5] = tested on: Enterococcus faecalis; assay: Antibacterial activity against Enterococcus faecalis ATCC 29212 measured after overnight incubation by broth double-dilution method; format: functional
Procedure, shortened: (§2)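 MIC by broth double-dilution in Mueller-Hinton medium. Re-testing at the time-kill inoculum used 1×10^6 CFU/mL.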

[6] = tested on: Staphylococcus aureus; assay: Antibacterial activity against methicillin-resistant Staphylococcus aureus G14 measured after overnight incubation by broth double-dilution method; format: functional; procedure, shortened: as §1
[7] = tested on: Listeria monocytogenes; assay: Antibacterial activity against Listeria monocytogenes ATCC 19115 measured after overnight incubation by broth double-dilution method; format: functional; procedure, shortened: as §2
[8] = tested on: Enterococcus faecium; assay: Antibacterial activity against Enterococcus faecium BM4105-RF measured after overnight incubation by broth double-dilution method; format: functional; procedure, shortened: as §1
[9] = tested on: Staphylococcus aureus; assay: Antibacterial activity against methicillin-resistant Staphylococcus aureus 2 measured after overnight incubation by broth double-dilution method; format: functional; procedure, shortened: as §1
[10] = tested on: Staphylococcus aureus; assay: Antibacterial activity against methicillin-resistant Staphylococcus aureus S22 measured after overnight incubation by broth double-dilution method; format: functional; procedure, shortened: as §1
[11] = tested on: Staphylococcus aureus; assay: Antibacterial activity against methicillin-resistant Staphylococcus aureus G6 measured after overnight incubation by broth double-dilution method; format: functional; procedure, shortened: as §1
[12] = tested on: Staphylococcus aureus; assay: Antibacterial activity against methicillin-resistant Staphylococcus aureus BRS3 measured after overnight incubation by broth double-dilution method; format: functional; procedure, shortened: as §1
[13] = tested on: Enterococcus faecalis; assay: Antibacterial activity against Enterococcus faecalis ATCC 49533 measured after overnight incubation by broth double-dilution method; format: functional; procedure, shortened: as §2
[14] = tested on: Staphylococcus aureus; assay: Antibacterial activity against methicillin-resistant Staphylococcus aureus USA600 measured after overnight incubation by broth double-dilution method; format: functional; procedure, shortened: as §1
[15] = tested on: Staphylococcus aureus; assay: Antibacterial activity against methicillin-resistant Staphylococcus aureus C14 measured after overnight incubation by broth double-dilution method; format: functional; procedure, shortened: as §1
[16] = tested on: Staphylococcus aureus; assay: Antibacterial activity against methicillin-resistant Staphylococcus aureus USA300 measured after overnight incubation by broth double-dilution method; format: functional; procedure, shortened: as §1
[17] = tested on: Staphylococcus aureus; assay: Antibacterial activity against methicillin-resistant Staphylococcus aureus NRS51 measured after overnight incubation by broth double-dilution method; format: functional; procedure, shortened: as §1
[18] = tested on: Staphylococcus aureus; assay: Antibacterial activity against methicillin-resistant Staphylococcus aureus NRS77 measured after overnight incubation by broth double-dilution method; format: functional; procedure, shortened: as §1
[19] = tested on: Staphylococcus aureus; assay: Antibacterial activity against methicillin-resistant Staphylococcus aureus C7 measured after overnight incubation by broth double-dilution method; format: functional; procedure, shortened: as §1
[20] = tested on: Staphylococcus aureus; assay: Antibacterial activity against methicillin-resistant Staphylococcus aureus C19 measured after overnight incubation by broth double-dilution method; format: functional; procedure, shortened: as §1
[21] = tested on: Staphylococcus aureus; assay: Antibacterial activity against methicillin-resistant Staphylococcus aureus G12 measured after overnight incubation by broth double-dilution method; format: functional; procedure, shortened: as §1
[22] = tested on: Staphylococcus aureus; assay: Antibacterial activity against methicillin-resistant Staphylococcus aureus C2 measured after overnight incubation by broth double-dilution method; format: functional; procedure, shortened: as §1
[23] = tested on: Staphylococcus aureus; assay: Antibacterial activity against methicillin-resistant Staphylococcus aureus USA100 measured after overnight incubation by broth double-dilution method; format: functional; procedure, shortened: as §1
[24] = tested on: Staphylococcus aureus; assay: Antibacterial activity against methicillin-resistant Staphylococcus aureus C16 measured after overnight incubation by broth double-dilution method; format: functional; procedure, shortened: as §1
[25] = tested on: Staphylococcus aureus; assay: Antibacterial activity against methicillin-resistant Staphylococcus aureus G1 measured after overnight incubation by broth double-dilution method; format: functional; procedure, shortened: as §1
[26] = tested on: Mycolicibacterium smegmatis; assay: Antibacterial activity against Mycobacterium smegmatis MC2-155 measured after overnight incubation by broth double-dilution method; format: functional; settings: str. MC2 155; procedure, shortened: as §1
[27] = tested on: Staphylococcus aureus; assay: Antibacterial activity against methicillin-resistant Staphylococcus aureus S14 measured after overnight incubation by broth double-dilution method; format: functional; procedure, shortened: as §1
[28] = tested on: Staphylococcus epidermidis; assay: Antibacterial activity against Staphylococcus epidermidis ATCC 35984 measured after overnight incubation by broth double-dilution method; format: functional; settings: RP62A; procedure, shortened: as §2
[29] = Cytotoxicity against HEK293 cells assessed as cell death at […] measured after 24 hrs by resazurin dye-based fluorescence analysis relative to untreated control; format: toxicity; settings: human, hek293, 24 h
[30] = tested on: Staphylococcus aureus; assay: Antibacterial activity against methicillin-resistant Staphylococcus aureus ATCC 33591 measured after overnight incubation by broth double-dilution method; format: functional; procedure, shortened: as §1
[31] = tested on: Staphylococcus aureus; assay: Antibacterial activity against methicillin-resistant Staphylococcus aureus S24 measured after overnight incubation by broth double-dilution method; format: functional; procedure, shortened: as §1
[32] = tested on: Staphylococcus aureus; assay: Antibacterial activity against methicillin-sensitive Staphylococcus aureus ATCC 29213 measured after overnight incubation by broth double-dilution method; format: functional; procedure, shortened: as §1
[33] = tested on: Enterococcus; assay: Antibacterial activity against Vancomycin-resistant Enterococcus measured after overnight incubation by broth double-dilution method; format: functional; procedure, shortened: as §1
[34] = tested on: Staphylococcus aureus; assay: Antibacterial activity against methicillin-resistant Staphylococcus aureus 1 measured after overnight incubation by broth double-dilution method; format: functional; procedure, shortened: as §1
[35] = tested on: Staphylococcus aureus; assay: Antibacterial activity against methicillin-sensitive Staphylococcus aureus ATCC 25923 measured after overnight incubation by broth double-dilution method; format: functional; procedure, shortened: as §1
[36] = tested on: Staphylococcus aureus; assay: Antibacterial activity against methicillin-resistant Staphylococcus aureus S17 measured after overnight incubation by broth double-dilution method; format: functional; procedure, shortened: as §1
[37] = tested on: Staphylococcus aureus; assay: Bacteriostatic activity against methicillin-resistant Staphylococcus aureus S22 at MIC measured up to 3 to 6 hrs by time kill analysis; format: functional
[38] = tested on: Staphylococcus epidermidis RP62A; assay: Inhibition of thioredoxin reductase in Staphylococcus epidermidis ATCC 35984 assessed as induction of ROS production at 1 to 4 times MIC measured after 1 hr by DCFH-DA staining-based fluorescence microscopic analysis
Procedure, shortened: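 Untreated cells served as the negative control and 1 mM H2O2 as the positive control. Cells were stained with DCFH-DA (40 µg/mL) and ROS were visualized by fluorescence microscopy.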

[39] = tested on: Staphylococcus aureus; assay: Bacteriostatic activity against methicillin-resistant Staphylococcus aureus S22 at 0.5 times MIC measured up to 3 to 6 hrs by time kill analysis; format: functional
[40] = tested on: Staphylococcus aureus; assay: Antibacterial activity against methicillin-resistant Staphylococcus aureus S22 using 1 10^6CFU/ml measured after overnight incubation by broth double-dilution method; format: functional
[41] = tested on: Staphylococcus aureus; assay: Bacteriostatic activity against methicillin-resistant Staphylococcus aureus S22 at 4 times MIC measured after 24 hrs by time kill analysis; format: functional

| SMILES | MIC [1] [µg/mL] | MIC [2] [µg/mL] | MIC [3] [µg/mL] | MIC [4] [µg/mL] | MIC [5] [µg/mL] | MIC [6] [µg/mL] | MIC [7] [µg/mL] | MIC [8] [µg/mL] | MIC [9] [µg/mL] | MIC [10] [µg/mL] | MIC [11] [µg/mL] | MIC [12] [µg/mL] | MIC [13] [µg/mL] | MIC [14] [µg/mL] | MIC [15] [µg/mL] | MIC [16] [µg/mL] | MIC [17] [µg/mL] | MIC [18] [µg/mL] | MIC [19] [µg/mL] | MIC [20] [µg/mL] | other results |
| --- | --- | --- | --- | --- | --- | --- | --- | --- | --- | --- | --- | --- | --- | --- | --- | --- | --- | --- | --- | --- | --- |
| O=c1c2ccccc2sn1CCc1ccccc1 | 2 (≈ 7.83 µM) | 2 (≈ 7.83 µM) | 2 (≈ 7.83 µM) | 3.9 (≈ 15.3 µM) | > 125 | 1 (≈ 3.92 µM) | 3.9 (≈ 15.3 µM) | > 125 | 1 (≈ 3.92 µM) | 3.9 (≈ 15.3 µM) | 1 (≈ 3.92 µM) | 2 (≈ 7.83 µM) | > 125 | 3.9 (≈ 15.3 µM) | 2 (≈ 7.83 µM) | 2 (≈ 7.83 µM) | 2 (≈ 7.83 µM) | 2 (≈ 7.83 µM) | 2 (≈ 7.83 µM) | 1 (≈ 3.92 µM) | MIC [21]: 1 µg/mL (≈ 3.92 µM); MIC [22]: 2 µg/mL (≈ 7.83 µM); MIC [23]: 3.9 µg/mL (≈ 15.3 µM); MIC [24]: 3.9 µg/mL (≈ 15.3 µM); MIC [25]: 0.5 µg/mL (≈ 1.96 µM); MIC [26]: 2 µg/mL (≈ 7.83 µM); MIC [27]: 0.5 µg/mL (≈ 1.96 µM); MIC [28]: 2 µg/mL (≈ 7.83 µM); Activity [29]: > 20%; MIC [30]: 1 µg/mL (≈ 3.92 µM); MIC [31]: 2 µg/mL (≈ 7.83 µM); MIC [32]: 2 µg/mL (≈ 7.83 µM); MIC [33]: 1 µg/mL (≈ 3.92 µM); MIC [34]: 1 µg/mL (≈ 3.92 µM); MIC [35]: 1 µg/mL (≈ 3.92 µM); MIC [36]: 1 µg/mL (≈ 3.92 µM) |
| CCCCCCn1sc2ccccc2c1=O | 7.8 (≈ 33.1 µM) | 3.9 (≈ 16.6 µM) | 3.9 (≈ 16.6 µM) | 7.8 (≈ 33.1 µM) | > 125 | 2 (≈ 8.5 µM) | 3.9 (≈ 16.6 µM) | 7.8 (≈ 33.1 µM) | 3.9 (≈ 16.6 µM) | 3.9 (≈ 16.6 µM) | 3.9 (≈ 16.6 µM) | 3.9 (≈ 16.6 µM) | > 125 | 7.8 (≈ 33.1 µM) | 3.9 (≈ 16.6 µM) | 3.9 (≈ 16.6 µM) | 3.9 (≈ 16.6 µM) | 3.9 (≈ 16.6 µM) | 3.9 (≈ 16.6 µM) | 2 (≈ 8.5 µM) | Activity [37]: Active; Activity [38]: Active; Activity [39]: Active; Activity [40]: Active; MIC [21]: 2 µg/mL (≈ 8.5 µM); MIC [22]: 3.9 µg/mL (≈ 16.6 µM); MIC [23]: 7.8 µg/mL (≈ 33.1 µM); MIC [24]: 7.8 µg/mL (≈ 33.1 µM); MIC [25]: 0.5 µg/mL (≈ 2.12 µM); MIC [26]: 2 µg/mL (≈ 8.5 µM); MIC [27]: ≤ 0.25 µg/mL; MIC [28]: 2 µg/mL (≈ 8.5 µM); MIC [30]: 2 µg/mL (≈ 8.5 µM); Activity [41]: Active; MIC [31]: 3.9 µg/mL (≈ 16.6 µM); MIC [32]: 3.9 µg/mL (≈ 16.6 µM); MIC [33]: 2 µg/mL (≈ 8.5 µM); MIC [34]: 2 µg/mL (≈ 8.5 µM); MIC [35]: 3.9 µg/mL (≈ 16.6 µM); MIC [36]: 3.9 µg/mL (≈ 16.6 µM) |
